The values that follow come from ChEMBL document CHEMBL1138683 (J Med Chem, 2004).

Series [1] can be described thus: Anti convulsant activity administered intra peritoneally to mouse for toxicity at 4 hr with dose of 30 mg/kg; 0/2= No of animals exhibiting toxicity /No of animals tested. Type of series: organism-based. More on the design: dose 30 mg/kg. Conditions: in vivo, ip.
Series [2] is described as follows: Anti convulsant activity administered intra peritoneally to mouse for toxicity at 0.5 hr with dose of 100 mg/kg; 0/8= No of animals exhibiting toxicity /No of animals tested. More on the design: dose 100 mg/kg. The note with it: in vivo, ip. Format: organism-based.
Series [3] is described as follows: Anti convulsant activity administered intra peritoneally to mouse for toxicity at 4 hr with dose of 300 mg/kg; 2/2= No of animals exhibiting toxicity /No of animals tested. Format: organism-based. More on the design: dose 300 mg/kg. The note with it: in vivo, ip.
For series [4], the system named is Mus musculus. Description: Anti convulsant activity administered intra peritoneally to mouse for subcutaneous metrazol test at 4 hr after the drug administered with dose of 30 mg/kg; 0/1= No of animals protected /No of animals tested. Type of series: functional. The note with it: route intraperitoneal.
The subject of series [5] is Mus musculus. Kind of series: Anti convulsant activity administered intra peritoneally to mouse for subcutaneous metrazol test at 0.5 hr with dose of 100 mg/kg; 0/1= No of animals protected /No of animals tested. Format: functional.
In series [6] the test system is Mus musculus. Description: Anti convulsant activity administered intra peritoneally to mouse at maximal electroshock test at 0.5 hr after the drug administered with dose of 300 mg/kg; 1/1= No of animals protected /No of animals tested. Format: functional.
For series [7], the system named is Rattus norvegicus. Description: Anticonvulsant activity after oral administration of 30 mg/kg dose after 2 hr in rats; +means 25% of the animal is protected. Format: functional, organism-based. More on the design: dose 30 mg/kg. An outline of the steps:
(§1)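 Oral dosing of rats at a single dose, compound dissolved or suspended in 0.5% methylcellulose. Protection in the MES or scMet test checked 15 min, 30 min, 1 h, 2 h and 4 h after dosing. Scored as 25/50/75/100% of animals protected (+ to ++++), – for none.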

Series [8] can be described thus: Anti convulsant activity administered intra peritoneally to mouse for subcutaneous metrazol test at 4 hr with dose of 300 mg/kg; 4/4= No of animals protected /No of animals tested. More on the design: dose 300 mg/kg. Format: ADME, organism-based.
The subject of series [9] is Mus musculus. Description: Anti convulsant activity administered intra peritoneally to mouse at maximal electroshock test at 0.5 hr after the drug administered with dose of 100 mg/kg; 2/3= No of animals protected /No of animals tested. Type of series: functional.
For series [10], the system named is Rattus norvegicus. Description: Anticonvulsant activity after oral administration of 30 mg/kg dose after 15 min in rats; + means 25% of the animal protected. Format: functional, organism-based. More on the design: dose 30 mg/kg. In short, it runs like this: as §1
Series [11] concerns Mus musculus. Kind of series: Anti convulsant activity administered intra peritoneally to mouse for subcutaneous metrazol test at 0.5 hr with dose of 30 mg/kg; 0/1= No of animals protected /No of animals tested. Format: functional.
Series [12] concerns Mus musculus. Kind of series: Anti convulsant activity administered intra peritoneally to mouse at maximal electroshock test at 4 hr after the drug administered with dose of 100 mg/kg; 3/3= No of animals protected /No of animals tested. Type of series: functional.
Series [13] can be described thus: Toxicity after oral administration of 100 mg/kg dose in rats;++++ means 100% animals exhibited toxicity. Type of series: organism-based. More on the design: dose 100 mg/kg, route oral. Conditions: rat, in vivo. In short, it runs like this: (§2)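 Rats dosed orally with compound dissolved or suspended in 0.5% methylcellulose (0.04 mL per 10 g body weight). Anticonvulsant protection (MES or scMet) and toxicity scored at 15 min, 30 min, 1 h, 2 h and 4 h after dosing. Graded in steps of 25% of animals protected or showing toxicity.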

In series [14] the test system is Mus musculus. Kind of series: Anti convulsant activity administered intra peritoneally to mouse for subcutaneous metrazol test at 4 hr with dose of 300 mg/kg; 0/1= No of animals protected /No of animals tested. Format: functional.
Series [15] relates to Mus musculus. Description: Anti convulsant activity administered intra peritoneally to mouse at maximal electroshock test at 0.5 h after the drug administered with dose of 30 mg/kg; 0/1= No of animals protected /No of animals tested. Format: functional.
Series [16] relates to Mus musculus. Kind of series: Anti convulsant activity administered intra peritoneally to mouse at maximal electroshock test at 4 hr after the drug administered with dose of 30 mg/kg; 0/1= No of animals protected /No of animals tested. Format: functional.
For series [17], the system named is Mus musculus. Kind of series: Anti convulsant activity administered intra peritoneally to mouse at maximal electroshock test at 4 hr after the drug administered with dose of 300 mg/kg; 1/1= No of animals protected /No of animals tested. Format: functional.
Series [18] relates to Mus musculus. Description: Anti convulsant activity administered intra peritoneally to mouse for subcutaneous metrazol test at 4 hr after the drug administered with dose of 100 mg/kg; 0/1= No of animals protected /No of animals tested. Format: functional.
Series [19] in a line: Anti convulsant activity administered intra peritoneally to mouse for toxicity at 4 hr with dose of 100 mg/kg; 3/4= No of animals exhibiting toxicity /No of animals tested. Type of series: organism-based. More on the design: dose 100 mg/kg. The note with it: in vivo, ip.
Series [20] relates to Mus musculus. Description: Anti convulsant activity administered intra peritoneally to mouse for subcutaneous metrazol test at 0.5 h with dose of 300 mg/kg; 0/1= No of animals protected /No of animals tested. Format: functional.
The test system of series [21] is Rattus norvegicus. Description: Anticonvulsant activity after oral administration of 100 mg/kg dose after 30 min in rats; ++ means 50% animals protected. Type of series: functional, organism-based. More on the design: dose 100 mg/kg. An outline of the steps: as §1
The subject of series [22] is Rattus norvegicus. Description: Anticonvulsant activity after oral administration of 30 mg/kg dose after 1 hr in rats;+ means 25% animals protected. Format: functional, organism-based. More on the design: dose 30 mg/kg. An outline of the steps:
as §1

The subject of series [23] is Rattus norvegicus. Description: Anticonvulsant activity after oral administration of 100 mg/kg dose after 2 hr in rats; ++means 50% of the animals protected. More on the design: dose 100 mg/kg. Type of series: functional, organism-based. In short, it runs like this:
as §1

Series [24] in a line: Anti convulsant activity administered intra peritoneally to mouse for toxicity at 0.5 hr with dose of 30 mg/kg; 0/4= No of animals exhibiting toxicity /No of animals tested. Type of series: organism-based. More on the design: dose 30 mg/kg. The note with it: in vivo, ip.
For series [25], the system named is Mus musculus. Description: Anticonvulsant activity administered intra peritoneally to mouse for the protective index of toxicity by maximal electroshock test; T D50/ED50. Format: functional.
Series [26] is described as follows: Anticonvulsant activity administered intra peritoneally to mouse for toxicity. Conditions: in vivo, ip.
Series [27] concerns Rattus norvegicus. Kind of series: Anticonvulsant activity administered orally to rat for protective index of subcutaneous metrazol test. Type of series: functional.
Series [28] relates to Mus musculus. Kind of series: Anticonvulsant activity administered intra peritoneally to mouse for protective index of subcutaneous metrazol test. Format: functional.
In series [29] the test system is Rattus norvegicus. Description: Anticonvulsant activity administered orally to rat for the protective index of toxicity by maximal electroshock test; TD50/ED50. Format: functional.
For series [30], the system named is Mus musculus. Kind of series: Anti convulsant activity administered intra peritoneally to mouse at maximal electroshock test at 4 hr after the drug administered with dose of 100 mg/kg; 0/3= No of animals protected /No of animals tested. Format: functional.
A short description of series [31]: Anti convulsant activity administered intra peritoneally to mouse for toxicity at 0.5 hr with dose of 300 mg/kg; 4/4= No of animals exhibiting toxicity /No of animals tested. Type of series: organism-based. More on the design: dose 300 mg/kg. The note with it: in vivo, ip.
The test system of series [32] is Mus musculus. Kind of series: Anti convulsant activity administered intra peritoneally to mouse at maximal electroshock test at 0.5 hr after the drug administered with dose of 100 mg/kg; 0/3= No of animals protected /No of animals tested. Type of series: functional.
A short description of series [33]: Toxicity after oral administration of 50 mg/kg dose in rats; ++ means 50% of the animals exhibiting toxicity. Type of series: organism-based. Conditions: rat, in vivo. More on the design: dose 50 mg/kg, route oral. An outline of the steps: as §2
The test system of series [34] is Rattus norvegicus. Kind of series: Anticonvulsant activity after oral administration of 30 mg/kg dose after 4 hr in rats; - means 25% of the animal protected. Type of series: functional, organism-based. More on the design: dose 30 mg/kg.
Series [35] can be described thus: Anti convulsant activity administered intra peritoneally to mouse for toxicity at 4 hr with dose of 100 mg/kg; 0/4= No of animals exhibiting toxicity /No of animals tested. Type of series: organism-based. More on the design: dose 100 mg/kg. The note with it: in vivo, ip.
Series [36] has as its system Rattus norvegicus. Kind of series: Anticonvulsant activity after oral administration of 223 mg/kg dose after 1 hr in rats; ++++ means 100% of the animals protected. Format: functional, organism-based. More on the design: dose 223 mg/kg. In short, it runs like this:
as §1

Regarding `CC1(C)C(C(=O)NC(N)=S)C1(C)C`, the Toxicity in series [1] is listed as 0; in series [2] it was 0; in series [3] it was 2; in series [8], 4; in series [13], 100% animals exhibited toxicity; in [19], 3. Moreover, the Toxicity in [24] is given as 0. The Activity with Mus musculus [4] amounted to 0; with Mus musculus [5], 0; in the series with Mus musculus [6], 1; in the series with Rattus norvegicus [7], 25% animals protected; in the series with Mus musculus [9] it was 2; with Rattus norvegicus [10], 25% animals protected. Also, the Activity with Mus musculus [11] was found to be 0; in the series on Mus musculus [12], 3; with Mus musculus [14], 0; in the series on Mus musculus [15] it was 0; in the series on Mus musculus [16], 0; with Mus musculus [17] it was 1. The Activity amounted to 0 with Mus musculus [18], 0 in the series with Mus musculus [20], 25% animals protected in the series on Rattus norvegicus [21] and 25% animals protected with Rattus norvegicus [22]. Moreover, in the series on Rattus norvegicus [23], the “Anticonvulsant Activity” value is 50% of the animals protected.
As to `CNC(=O)C1C(C)(C)C1(C)C`, the Ratio in the series with Mus musculus [25] was 1.6; in the series with Rattus norvegicus [29] it was 2. For the same compound, the TD50 in series [26] stood at 153 mg/kg. In addition, the Activity worked out at 3.6 in the series on Rattus norvegicus [27] and 3.9 with Mus musculus [28].
For the compound `CCNC(=O)C1C(C)(C)C1(C)C`, the Toxicity in series [1] is reported as 0; in series [2], 0; in series [3], 2; in [31], 4; in series [33], 50% of the animals exhibiting toxicity; in series [35], 0. This compound also returned a Toxicity in [24] of 0. The Activity was 0 in the series with Mus musculus [30]; 0 with Mus musculus [4]; 0 in the series with Mus musculus [5]; 1 with Mus musculus [6]; 0 in the series with Mus musculus [11]; 0 in the series on Mus musculus [14]. The Activity in the series on Mus musculus [15] was 0; in the series on Mus musculus [16], 0; in the series with Mus musculus [32] it was 0; with Mus musculus [17], 1; with Rattus norvegicus [34] it was 100% of the animals protected; in the series with Mus musculus [18], 0. The Activity in the series on Mus musculus [20] is recorded as 1; in the series on Rattus norvegicus [36] it was 100% of the animals protected.
